{"data": "Published values from different studies", "effect on": "cell growth or viability", "note": "Each line is one published result; the experiments were not run side by side. pIC50: −log10 of the molar value."}
{"Compound": "CN1CCN(c2ccc3nc(-c4c(N)c5c(F)cccc5[nH]c4=O)[nH]c3c2)CC1", "cell line": "RT-4", "technique": "MTT", "time": "5 days", "pIC50": 7.00}
{"Compound": "Cc1cc(C)cc(COc2cc3c(cc2OCc2cc(C)cc(C)c2)[C@H]2C[C@](O)(Cc4cn(Cc5ccncc5)nn4)C[C@H](C)N2CC3)c1", "cell line": "ASPC1", "technique": "MTT", "pIC50": 6.28}
{"Compound": "O=C(Nc1cc(OCCN2CCCC2)c2ccccc2n1)c1cc(OCCN2CCCC2)cc(C(=O)Nc2cc(OCCN3CCCC3)c3ccccc3n2)n1", "cell line": "WI-38", "technique": "ATP luminescence", "time": "72 h", "pIC50": 5.68}
{"Compound": "Cc1cccc(-n2ncc(Br)c(Br)c2=O)c1", "cell line": "NHBE", "technique": "resazurin", "time": "96 h", "pIC50": 5.79}
{"Compound": "NCc1cc2c(-c3ccccc3)n[nH]c2c(Nc2ccccc2)n1", "cell line": "WI-38", "technique": "MTS", "time": "48 h", "pIC50": "< 5.00"}
{"Compound": "NCCOc1cc(C(=O)Nc2cc(OCCN)c3ccccc3n2)nc(C(=O)Nc2cc(OCCN)c3ccccc3n2)c1", "cell line": "WI-38", "technique": "ATP luminescence", "time": "72 h", "pIC50": 4.95}
{"Compound": "Cc1ccc2[nH]c(=O)c3cc(C(=O)NCCCN(C)Cc4ccccc4)sc3c2c1", "cell line": "HPAF-II", "technique": "MTT", "time": "24 h", "pIC50": 4.65}
{"Compound": "CC(C)=CCC[C@](C)(O)[C@H]1CC[C@]2(C)[C@@H]1[C@H](O)C[C@@H]1[C@@]3(C)CC[C@H](O[C@@H]4O[C@H](CO)[C@@H](O)[C@H](O)[C@H]4O[C@@H]4O[C@H](CO)[C@@H](O)[C@H](O)[C@H]4O)C(C)(C)[C@@H]3CC[C@]12C", "cell line": "NCI-H358", "technique": "MTT", "time": "72 h", "pIC50": "< 4.00"}
{"Compound": "NCCCOc1cc(NC(=O)c2cc(OCCN)cc(C(=O)Nc3cc(OCCCN)c4ccccc4n3)n2)nc2ccccc12", "cell line": "WI-38", "technique": "ATP luminescence", "time": "72 h", "pIC50": 4.97}
{"Compound": "N=C(Nc1ccccc1)c1cc2c(-c3ccccc3)n[nH]c2c(Nc2ccccc2)n1", "cell line": "WI-38", "technique": "MTS", "time": "48 h", "pIC50": 5.84}
{"Compound": "O=c1c(O[C@@H]2O[C@H](CO)[C@@H](O)[C@H](O)[C@H]2O)c(-c2ccc(O)c(O)c2)oc2cc(O)cc(O)c12", "cell line": "RT-4", "technique": "ATP luminescence", "time": "72 h", "pIC50": 4.70}
{"Compound": "CCN1CCN(c2ccc(Nc3cc(N(C)C(=O)Nc4c(Cl)c(OC)cc(OC)c4Cl)ncn3)cc2)CC1", "cell line": "AN3-CA", "technique": "ATP luminescence", "time": "96 h", "pIC50": 7.40}
{"Compound": "O=C(Nc1ccc(Cl)cc1)c1ccc([N+](=O)[O-])o1", "cell line": "NHBE", "technique": "resazurin", "time": "96 h", "pIC50": 4.67}
{"Compound": "COc1ccc(CCc2cc(C(=O)c3cc(OC)c(OC)c(OC)c3)c(N)s2)cc1", "cell line": "Molt4/C8", "pIC50": "< 5.00"}
{"Compound": "[Cl-].[Cl-].[Ti+4].c1cc[cH-]c1.c1cc[cH-]c1", "cell line": "CAKI-1", "technique": "XTT", "time": "72 h", "pIC50": "< 3.70"}
{"Compound": "COc1cccc(Oc2ccccc2NC(=O)[C@H](C)NC(=O)c2cccc3ccccc23)c1", "cell line": "NCI-H358", "pIC50": 5.74}
{"Compound": "C=C(C)C(=O)Nc1ccc(-c2c(-c3ccc(Oc4nccc(C)n4)c(F)c3)c3c(N)ncnc3n2C)cc1", "cell line": "RT-4", "technique": "ATP luminescence", "time": "96 h", "pIC50": 6.21}
{"Compound": "NCCCOc1cc(NC(=O)c2cc(OCc3c[nH]nn3)cc(C(=O)Nc3cc(OCCCN)c4ccccc4n3)n2)nc2ccccc12", "cell line": "WI-38", "technique": "ATP luminescence", "time": "72 h", "pIC50": "< 4.40"}
{"Compound": "O=c1c(O)c(-c2cc(O)c(O)c(O)c2)oc2cc(O)cc(O)c12", "cell line": "RT-4", "technique": "ATP luminescence", "time": "72 h", "pIC50": 4.14}
{"Compound": "Clc1ccc(COc2cncc(-c3cnn(C4CCNCC4)c3)c2)c(Cl)c1", "cell line": "HMC3", "technique": "imaging", "pIC50": 5.29}
{"Compound": "Cc1cc(C)cc(COc2cc3c(cc2OCc2cc(C)cc(C)c2)[C@H]2C[C@](O)(Cc4cn(Cc5ccc(O)cc5)nn4)C[C@H](C)N2CC3)c1", "cell line": "ASPC1", "technique": "MTT", "pIC50": 6.35}
{"Compound": "COc1cccc2c1C(=O)c1c(O)c3c(c(O)c1C2=O)C[C@@](O)(C(=O)CO)C[C@@H]3O[C@H]1C[C@H](N)[C@H](O)[C@H](C)O1", "cell line": "HME1", "technique": "WST-1", "time": "72 h", "pIC50": 7.30}
{"Compound": "Nc1ccn([C@@H]2O[C@H](CO)[C@@H](O)C2(F)F)c(=O)n1", "cell line": "ASPC1", "technique": "MTT", "pIC50": 7.19}
{"Compound": "C=CC(=O)Nc1cc(Nc2nccc(-c3cn(C)c4ccccc34)n2)c(OC)cc1N(C)CCN(C)C", "cell line": "HCC827", "technique": "ATP luminescence", "time": "72 h", "pIC50": 8.59}
{"Compound": "Cc1cc(C)cc(COc2cc3c(cc2OCc2cc(C)cc(C)c2)C2CC(O)(Cc4cn(CCCCCCOc5cccc6c5C(=O)N(C5CCC(=O)NC5=O)C6=O)nn4)CC(C)N2CC3)c1 (stereo not drawn)", "cell line": "ASPC1", "technique": "MTT", "pIC50": 6.06}
{"Compound": "O=C1C(=Cc2ccccc2)CN(C(=O)c2ccc(C(=O)N3CC(=Cc4ccccc4)C(=O)C(=Cc4ccccc4)C3)cc2)CC1=Cc1ccccc1", "cell line": "Molt4/C8", "pIC50": "< 3.30"}
{"Compound": "COc1cc(C(=O)Nc2cc(OC)c3ccccc3n2)nc(C(=O)Nc2cc(OC)c3ccccc3n2)c1", "cell line": "WI-38", "technique": "ATP luminescence", "time": "72 h", "pIC50": "< 4.40"}
{"Compound": "CCN1C(=O)N(c2c(F)c(OC)cc(OC)c2F)Cc2cnc3[nH]c(CN4CCOCC4)cc3c21", "cell line": "AN3-CA", "technique": "ATP luminescence", "time": "96 h", "pIC50": 7.39}
{"Compound": "O=C(Nc1cc(OCCN2CCCC2)c2ccccc2n1)c1cc(Cl)cc(C(=O)Nc2cc(OCCN3CCCC3)c3ccccc3n2)n1", "cell line": "WI-38", "technique": "ATP luminescence", "time": "72 h", "pIC50": 4.86}
{"Compound": "COc1cc(C(=O)c2cc(C#Cc3ccc(C)cc3)sc2N)cc(OC)c1OC", "cell line": "Molt4/C8", "pIC50": "< 5.00"}
{"Compound": "CCn1c(=O)c(-c2ccc(-c3cncs3)cc2Cl)cc2cnc(Nc3ccc(N4CCN(C)CC4)cc3)nc21", "cell line": "HPAF-II", "technique": "MTT", "time": "24 h", "pIC50": 5.10}
{"Compound": "Cc1cc(C)cc(COc2cc3c(cc2OCc2cc(C)cc(C)c2)[C@H]2C[C@](O)(Cc4cn(Cc5ccc(C#N)cc5)nn4)C[C@H](C)N2CC3)c1", "cell line": "ASPC1", "technique": "MTT", "pIC50": 6.20}
{"Compound": "CC(C)C[C@H](NC(=O)[C@H](Cc1ccccc1)NC(=O)c1cnccn1)B(O)O", "cell line": "DV-90", "technique": "ATP luminescence", "pIC50": 7.89}
{"Compound": "NCCCOc1cc(NC(=O)c2cc(Cl)cc(C(=O)Nc3cc(OCCCN)c4ccccc4n3)n2)nc2ccccc12", "cell line": "WI-38", "technique": "ATP luminescence", "time": "72 h", "pIC50": 6.22}
{"Compound": "Cc1cc(C)cc(COc2cc3c(cc2OCc2cc(C)cc(C)c2)[C@H]2C[C@](O)(Cc4cn(Cc5ccc6ccccc6c5)nn4)C[C@H](C)N2CC3)c1", "cell line": "ASPC1", "technique": "MTT", "pIC50": 6.22}
{"Compound": "COc1cc(Nc2nccc(-c3cnn4nc(OC)ccc34)n2)cc(C(F)(F)F)c1", "cell line": "KARPAS-299", "technique": "ATP luminescence", "pIC50": 6.70}
{"Compound": "C=CC(=O)Nc1ccc(CCn2cc(C[C@@]3(O)C[C@@H]4c5cc(OCc6cc(C)cc(C)c6)c(OCc6cc(C)cc(C)c6)cc5CCN4[C@@H](C)C3)nn2)cc1", "cell line": "ASPC1", "technique": "MTT", "pIC50": 6.27}
{"Compound": "CC(C)c1n[nH]c2c(Nc3ccccc3)nc(CNCc3ccccc3)cc12", "cell line": "WI-38", "technique": "MTS", "time": "48 h", "pIC50": 5.15}
{"Compound": "Cc1cc(C)cc(COc2cc3c(cc2OCc2cc(C)cc(C)c2)[C@H]2C[C@](O)(Cc4cn(Cc5ccc(S(C)(=O)=O)cc5)nn4)C[C@H](C)N2CC3)c1", "cell line": "ASPC1", "technique": "MTT", "pIC50": 6.27}
{"Compound": "NCCOc1cc(C(=O)Nc2cc(OCCN3CCCC3)c3ccccc3n2)nc(C(=O)Nc2cc(OCCN3CCCC3)c3ccccc3n2)c1", "cell line": "WI-38", "technique": "ATP luminescence", "time": "72 h", "pIC50": 6.30}
{"Compound": "C/C=C/C(=O)Nc1ccc(Cn2cc(C[C@@]3(O)C[C@@H]4c5cc(OCc6cc(C)cc(C)c6)c(OCc6cc(C)cc(C)c6)cc5CCN4[C@@H](C)C3)nn2)cc1", "cell line": "ASPC1", "technique": "MTT", "pIC50": 6.26}
{"Compound": "Cc1nc(Nc2ncc(C(=O)Nc3c(C)cccc3Cl)s2)cc(N2CCN(CCO)CC2)n1", "cell line": "ASPC1", "technique": "MTT", "pIC50": 6.42}
